Blank lines part the entries; values can stand above or below the compound they belong to. The source made the active and inactive calls. The rule behind the calls is not given here.
Columns and labels:
[1] = target: T1, Diacylglycerol lipase-alpha (Homo sapiens, UniProt Q9Y4D2); experiment: Inhibition of human DAGLalpha expressed in HEK293T cell membranes; type: cell-based, HEK-293T
T1 sequence (Q9Y4D2 whole entry): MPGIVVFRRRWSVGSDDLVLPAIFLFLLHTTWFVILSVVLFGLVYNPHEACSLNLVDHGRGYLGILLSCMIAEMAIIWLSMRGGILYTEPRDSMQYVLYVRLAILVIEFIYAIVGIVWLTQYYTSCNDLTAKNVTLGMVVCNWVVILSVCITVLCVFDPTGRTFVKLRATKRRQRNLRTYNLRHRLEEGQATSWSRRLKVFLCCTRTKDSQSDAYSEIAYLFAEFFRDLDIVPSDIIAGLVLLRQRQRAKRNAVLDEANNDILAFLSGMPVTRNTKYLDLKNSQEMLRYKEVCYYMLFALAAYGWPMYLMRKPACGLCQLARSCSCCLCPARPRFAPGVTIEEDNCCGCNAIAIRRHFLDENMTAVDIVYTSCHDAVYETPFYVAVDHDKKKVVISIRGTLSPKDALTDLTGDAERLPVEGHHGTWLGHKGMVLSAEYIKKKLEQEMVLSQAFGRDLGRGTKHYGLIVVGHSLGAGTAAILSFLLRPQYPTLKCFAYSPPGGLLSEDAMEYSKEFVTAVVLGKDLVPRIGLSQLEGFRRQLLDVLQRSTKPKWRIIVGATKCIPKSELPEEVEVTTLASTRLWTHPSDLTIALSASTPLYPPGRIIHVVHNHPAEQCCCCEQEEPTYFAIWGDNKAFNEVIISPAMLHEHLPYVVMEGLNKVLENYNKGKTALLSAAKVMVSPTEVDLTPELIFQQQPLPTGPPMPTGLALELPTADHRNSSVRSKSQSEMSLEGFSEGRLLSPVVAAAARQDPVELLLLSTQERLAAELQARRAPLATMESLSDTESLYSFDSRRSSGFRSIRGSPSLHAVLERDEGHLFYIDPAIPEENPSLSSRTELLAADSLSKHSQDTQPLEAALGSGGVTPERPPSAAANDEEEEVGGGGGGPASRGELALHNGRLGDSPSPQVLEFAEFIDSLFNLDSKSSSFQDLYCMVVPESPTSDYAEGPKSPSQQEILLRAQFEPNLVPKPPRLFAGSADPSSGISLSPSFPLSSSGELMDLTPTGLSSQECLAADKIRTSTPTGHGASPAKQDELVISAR
How it was run: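 Colorimetric biochemical assay using para-nitrophenylbutyrate as substrate with membranes from HEK293 cells overexpressing human DAGL-α.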

[2] = target: T2, Monoacylglycerol lipase ABHD6 (Homo sapiens) (UniProt Q9BV23); experiment: (§1) Inhibition of human ABHD6 expressed in HEK293T cell membranes assessed as reduction in glycerol production using 2-arachidonoyl glycerol substrate; type: cell-based; conditions: HEK-293T
T2 sequence (whole entry): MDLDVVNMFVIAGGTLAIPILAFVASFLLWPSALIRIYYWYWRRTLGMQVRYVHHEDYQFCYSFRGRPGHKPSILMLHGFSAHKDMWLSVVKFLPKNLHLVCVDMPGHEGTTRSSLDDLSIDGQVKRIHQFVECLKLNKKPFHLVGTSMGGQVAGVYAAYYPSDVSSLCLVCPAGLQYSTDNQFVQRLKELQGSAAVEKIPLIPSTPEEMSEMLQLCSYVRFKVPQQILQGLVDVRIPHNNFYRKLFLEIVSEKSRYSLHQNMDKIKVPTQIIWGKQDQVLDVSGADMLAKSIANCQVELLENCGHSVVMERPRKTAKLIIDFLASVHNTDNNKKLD
How it was run: (§2)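 Human ABHD6 membranes from transiently transfected HEK293T (0.04 µg/µL final) in HEMNB buffer, pH 7.4, preincubated 30 min with inhibitor. 2-AG (25 µM) added with glycerol kinase/GPO/HRP (0.2 U/mL), 0.125 mM ATP and 10 µM Amplifu Red. Resorufin fluorescence read every 5 min for 75 min at 21°C; slopes over 10–35 min, normalized; N = 2, n = 2.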

[3] = target: T3, Monoacylglycerol lipase ABHD6 (Homo sapiens, UniProt Q9BV23); experiment: as §1; type: cell-based, HEK-293T; how it was run: as §2
T3 sequence (Q9BV23 whole entry): T2 sequence (whole entry)

[4] = target: T4, Diacylglycerol lipase-alpha (Mus musculus) (UniProt Q6WQJ1); experiment: Inhibition of MB064 labeling of DAGLalpha in mouse brain homogenates by activity based protein profiling assay
T4 sequence (whole entry): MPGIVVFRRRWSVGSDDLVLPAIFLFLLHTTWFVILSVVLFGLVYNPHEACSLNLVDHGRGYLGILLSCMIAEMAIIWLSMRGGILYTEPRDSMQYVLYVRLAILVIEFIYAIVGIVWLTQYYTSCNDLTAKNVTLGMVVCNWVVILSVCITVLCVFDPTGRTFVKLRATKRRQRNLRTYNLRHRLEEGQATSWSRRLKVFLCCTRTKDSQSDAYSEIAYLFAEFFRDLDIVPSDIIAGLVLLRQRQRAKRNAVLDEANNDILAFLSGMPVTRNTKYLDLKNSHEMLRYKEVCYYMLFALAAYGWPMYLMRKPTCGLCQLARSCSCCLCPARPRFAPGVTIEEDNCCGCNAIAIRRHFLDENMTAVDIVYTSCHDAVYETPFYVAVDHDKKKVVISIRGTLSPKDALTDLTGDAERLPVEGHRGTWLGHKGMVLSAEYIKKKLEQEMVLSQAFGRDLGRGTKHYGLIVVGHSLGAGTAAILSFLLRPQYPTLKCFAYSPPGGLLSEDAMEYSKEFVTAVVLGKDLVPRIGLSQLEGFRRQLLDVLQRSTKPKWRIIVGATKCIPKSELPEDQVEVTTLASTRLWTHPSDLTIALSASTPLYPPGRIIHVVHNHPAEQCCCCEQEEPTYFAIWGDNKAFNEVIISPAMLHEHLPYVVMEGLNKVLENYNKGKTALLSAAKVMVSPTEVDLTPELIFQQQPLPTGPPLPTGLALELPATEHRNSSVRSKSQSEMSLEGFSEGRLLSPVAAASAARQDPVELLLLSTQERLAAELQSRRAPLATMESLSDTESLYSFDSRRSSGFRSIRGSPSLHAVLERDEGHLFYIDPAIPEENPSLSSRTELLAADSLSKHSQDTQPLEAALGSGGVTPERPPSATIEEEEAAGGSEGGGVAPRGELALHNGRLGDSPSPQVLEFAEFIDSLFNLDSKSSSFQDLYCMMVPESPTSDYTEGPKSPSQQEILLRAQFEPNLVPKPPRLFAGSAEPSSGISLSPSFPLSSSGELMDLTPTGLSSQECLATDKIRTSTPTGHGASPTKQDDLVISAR

[5] = target: T5, Monoacylglycerol lipase ABHD6 (Mus musculus) (UniProt Q8R2Y0); experiment: Inhibition of TAMRA-FP labeling of ABHD6 in mouse brain homogenates at 20 uM by activity based protein profiling assay; type: tissue-based; conditions: in the assay text read “MB064” for “TAMRA-FP”
T5 sequence (whole entry): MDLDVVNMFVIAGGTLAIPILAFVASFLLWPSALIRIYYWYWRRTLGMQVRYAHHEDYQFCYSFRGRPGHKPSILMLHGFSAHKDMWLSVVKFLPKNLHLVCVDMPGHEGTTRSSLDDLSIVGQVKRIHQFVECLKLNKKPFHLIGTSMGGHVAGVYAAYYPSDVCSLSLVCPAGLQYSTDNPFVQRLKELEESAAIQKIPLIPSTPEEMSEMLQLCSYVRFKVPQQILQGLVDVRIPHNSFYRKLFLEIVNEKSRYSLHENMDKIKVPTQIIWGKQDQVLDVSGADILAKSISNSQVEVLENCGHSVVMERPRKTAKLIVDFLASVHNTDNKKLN
How it was run: (§3)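 Mouse brain membrane proteome (2.0 mg/mL) preincubated 30 min at rt with inhibitor or DMSO vehicle, then labeled 15 min at rt with ABP 1 (250 nM final) or TAMRA-FP (500 nM final). Gel-based read-out: lane band intensity corrected for total protein loading by Coomassie stain, vehicle set to 100%.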

[6] = species: Mus musculus; experiment: Inhibition of MAGL labeling in mouse brain homogenates at 20 uM by activity based protein profiling assay; type: tissue-based; how it was run: as §3
[7] = target: T4, Diacylglycerol lipase-alpha (Mus musculus); experiment: (§4) Inhibition of MB064 labeling of DAGLalpha in mouse brain homogenates by activity based protein profiling assay; type: tissue-based
How it was run: (§5)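 Endogenous DAGL-α in mouse brain membrane proteome: inhibitors at a range of concentrations, 30 min at rt, then probe 1 for 10 min at rt. Quenched in SDS sample buffer, resolved on 10% SDS-PAGE, fluorescence scanned. Remaining activity taken from integrated band intensity; IC50 from dose-response curve (SEM, n = 3).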

[8] = target: T6, Diacylglycerol lipase-alpha (Mus musculus, UniProt Q6WQJ1); experiment: as §4; type: tissue-based; how it was run: as §5
T6 sequence (Q6WQJ1 whole entry): T4 sequence (whole entry)

[9] = target: T1, Diacylglycerol lipase-alpha; experiment: Inhibition of human DAGLalpha expressed in HEK293T cell membranes assessed as reduction in hydrolysis of inhibition of [14C]-sn-1-oleoyl-2-arachidonoyl-glycerol; type: cell-based, HEK-293T

Structure (SMILES): CC1(C)CCc2cc(S(=O)(=O)N(CC(=O)O)Cc3ccc(Oc4ccccc4)cc3)ccc2O1
IC50 [1]: 0.018 µM | inhibition [2]: Dose-dependent effect | Ki [3]: 0.8 µM | inhibition [4]: Dose-dependent effect | inhibition [5]: Active | inhibition [6]: inactive | inhibition [7]: Dose-dependent effect | IC50 [8]: 0.124 µM | Ki [9]: 0.7 µM

Structure (SMILES): O=C(O)CN(Cc1ccc(Oc2ccccc2)cc1)S(=O)(=O)c1ccc(Cl)cc1
IC50 [1]: 0.066 µM

Structure (SMILES): CC1(C)CCc2cc(S(=O)(=O)N(CCOC(=O)N3CCCCC3)Cc3cccc(Oc4ccccc4)c3)ccc2O1
IC50 [1]: > 10 µM

Structure (SMILES): CC1(C)CCc2cc(S(=O)(=O)N(Cc3cccc(Oc4ccccc4)c3)Cc3nnn[nH]3)ccc2O1
IC50 [1]: > 10 µM

Structure (SMILES): O=C(O)CN(Cc1ccc(Oc2ccccc2)cc1)C(=O)c1c(Cl)cccc1Cl
IC50 [1]: > 10 µM

Structure (SMILES): O=C(O)CN(Cc1ccc(Oc2ccccc2)cc1)S(=O)(=O)c1c(Cl)cccc1Cl
IC50 [1]: 0.695 µM

Structure (SMILES): O=C(O)CN(Cc1ccc(Oc2ccccc2)cc1)C(=O)c1ccc(Cl)cc1
IC50 [1]: > 10 µM

Structure (SMILES): O=C(O)CN(Cc1cccc(Oc2ccccc2)c1)S(=O)(=O)c1ccc(Cl)cc1
IC50 [1]: 0.091 µM

Structure (SMILES): O=C(O)CN(Cc1cccc(Oc2ccccc2)c1)S(=O)(=O)c1c(Cl)cccc1Cl
IC50 [1]: 1.6 µM

The next lines start with results.

IC50 [1]: > 10 µM
Structure (SMILES): COC(=O)CN(Cc1ccc(Oc2ccccc2)cc1)S(=O)(=O)c1ccc2c(c1)CCC(C)(C)O2

IC50 [1]: 0.302 µM
Structure (SMILES): O=C(O)CN(Cc1ccc(Oc2ccc(C(F)(F)F)cn2)cc1)S(=O)(=O)c1ccc(Cl)cc1

IC50 [1]: > 10 µM
Structure (SMILES): CC1(C)CCc2cc(S(=O)(=O)N(CCO)Cc3cccc(Oc4ccccc4)c3)ccc2O1

IC50 [1]: 0.065 µM | inhibition [2]: Dose-dependent effect | Ki [3]: 2.7 µM | inhibition [4]: Dose-dependent effect | inhibition [5]: Active | inhibition [7]: Dose-dependent effect | IC50 [8]: 0.743 µM
Structure (SMILES): CC1(C)CCc2cc(S(=O)(=O)N(CC(=O)O)Cc3ccc(Oc4ccc(C(F)(F)F)cn4)cc3)ccc2O1
inhibition [6]: inactive

IC50 [1]: 0.185 µM
Structure (SMILES): CC1(C)CCc2cc(S(=O)(=O)N(CC(=O)O)Cc3ccccc3Oc3ccccc3)ccc2O1

IC50 [1]: 0.512 µM
Structure (SMILES): CC1(C)CCc2cc(S(=O)(=O)N(CCN)Cc3ccc(Oc4ccccc4)cc3)ccc2O1

IC50 [1]: 0.056 µM | inhibition [2]: Dose-dependent effect | Ki [3]: 18.3 µM | inhibition [4]: Dose-dependent effect | inhibition [5]: Active | inhibition [7]: Dose-dependent effect | IC50 [8]: 0.355 µM
Structure (SMILES): CC1(C)CCc2cc(S(=O)(=O)N(CC(=O)O)Cc3cccc(Oc4ccccc4)c3)ccc2O1
inhibition [6]: inactive

IC50 [1]: > 10 µM
Structure (SMILES): CC1(C)CCc2cc(S(=O)(=O)N(CC(N)=O)Cc3cccc(Oc4ccccc4)c3)ccc2O1

IC50 [1]: 0.143 µM
Structure (SMILES): CC1(C)CCc2cc(S(=O)(=O)N(CC(=O)O)Cc3cccc(Oc4ccc(C(F)(F)F)cn4)c3)ccc2O1

IC50 [1]: > 10 µM
Structure (SMILES): CC1(C)CCc2cc(S(=O)(=O)N(CC(=O)NCCOCCN)Cc3ccc(Oc4ccccc4)cc3)ccc2O1

IC50 [1]: > 10 µM
Structure (SMILES): CC1(C)CCc2cc(S(=O)(=O)N(CC#N)Cc3cccc(Oc4ccccc4)c3)ccc2O1

IC50 [1]: > 10 µM
Structure (SMILES): O=C(O)CN(Cc1ccc(Oc2ccc(C(F)(F)F)cn2)cc1)C(=O)c1ccc(Cl)cc1
